Source: PubChem BioAssay
The entries come from a sample that favours hits as a whole.
Insulin prom act – TRM-6 insulin promoter activation. 130,000 tested, 0.81% active. activation, % at 2 µM. AID 1296. TRM-6 cells (human fetal islet line), insulin promoter eGFP reporter, imaging; plate-scaled: unstimulated 0, stimulated control 100;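 active means activation at 2 µM above a set limit, confirmed on inspection of the cell images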;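 further: share of cells whose green reporter signal exceeds an intensity cutoff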
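Assay system: TRM-6 insulin promoter–eGFP reporter cells / Input: 1,000 cells per well / Medium: Low-glucose (5.5 mM) medium with tamoxifen / Also added: tamoxifen inducer, 0.75 µM, in seeding medium / Timing: overnight tamoxifen, then two-day compound incubation at 37 °C / Signal: automated fluorescence imaging of paraformaldehyde-fixed, Hoechst-counterstained cells, green channel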
Active calls of the source: *.

How did CCOC(=O)c1cc2sccc2n1CC(=O)N1CCCc2ccccc21 do in these assays?
Insulin prom act: 9.1

What do the screens show for `O=C(COC(=O)Cc1ccsc1)NCC1CCCCC1`?
Insulin prom act: -8.1

Results for O=C(Nc1nnc(CCN2CCCCC2)s1)c1ccccc1Cl ?
Insulin prom act: 0.0

Results for O=C(CC1NC(=O)NC1=O)Nc1cccc2ccccc12 (stereo not drawn) ?
Insulin prom act: 569.2*

How did O=C(NCC(c1cccs1)N1CCOCC1)c1ccc(Cl)s1 (stereo not drawn) do in these assays?
Insulin prom act: 0.0

How did COC(=O)c1sc2cc([N+](=O)[O-])cc(SCC(C)C)c2c1N do in these assays?
Insulin prom act: 589.7*

How did CCOc1ccc(C(C)NC(=O)Cc2ccccc2)cc1OCC (stereo not drawn) do in these assays?
Insulin prom act: 8.3

How did COc1ccc(N2CCN(CCCNC(=O)Nc3ccccc3)CC2)cc1 do in these assays?
Insulin prom act: 228.6

Results for CSc1nsc(/C=C/Nc2ccc(O)cc2C)c1C#N ?
Insulin prom act: 809.1*

How did Cc1ccc(C(=O)OCn2ncc(Cl)c(Cl)c2=O)cc1 do in these assays?
Insulin prom act: 193.5*

Results for O=C(c1ccc(-c2ccccc2)cc1)N1CCCC1 ?
Insulin prom act: 9.7

How did CC1CCCC(C)N1C(=O)CSc1nnc(-c2cccs2)o1 (stereo not drawn) do in these assays?
Insulin prom act: 2.6

What do the screens show for `Cc1ccc(OCCCC(=O)NCc2ccco2)c(C)c1`?
Insulin prom act: 0.0

Results for O=C(CSc1ncn[nH]1)Nc1c(F)cc(F)cc1Br ?
Insulin prom act: 7.7

Results for Cc1ccnc(N(C(=O)c2cccs2)C(=O)c2cccs2)c1 ?
Insulin prom act: 83.9*

How did COc1cc(NC(=O)Cc2ccccc2OC)cc(OC)c1 do in these assays?
Insulin prom act: 435.3*

Results for CC1=C(C(=O)OC(C)C)C(c2cn(-c3ccccc3)nc2-c2cccs2)NC(=O)N1 (stereo not drawn) ?
Insulin prom act: -7.1

Results for CN(C)c1nc(Cl)nc(NCCOc2ccccc2)n1 ?
Insulin prom act: -65.5

Results for CCC(=O)N1CCN=C1SCc1ccc(Cl)cc1 ?
Insulin prom act: 493.1*

What do the screens show for `Cc1cccc2cc(CN(Cc3ccccc3)C(=O)N3CCOCC3)c3nnnn3c12`?
Insulin prom act: 147.6

Results for COc1ccc(C(=O)OCC(=O)Nc2ccc(F)cc2F)cc1OC ?
Insulin prom act: -2.6

Results for COC(=O)CCC(=O)Nc1cccc(C(=O)Nc2cccc(Cl)c2)c1 ?
Insulin prom act: -4.2

What do the screens show for `CCC(C)(C(=O)NC1CCCC1)N(C)C(=O)Cc1c[nH]c2ccccc12` (stereo not drawn)?
Insulin prom act: 0.0

What do the screens show for `CNS(=O)(=O)c1cc(OC)ccc1OC`?
Insulin prom act: 115.4

Results for COc1cccc(C(=O)Nc2ccc(Cl)c(C(F)(F)F)c2)c1 ?
Insulin prom act: 7.7

What do the screens show for `CCC(=O)N1C(=O)C2(Nc3ccccc3N2)c2ccccc21`?
Insulin prom act: 8.1

Results for c1ccc(SSc2ccccc2)cc1 ?
Insulin prom act: 0.0

What do the screens show for `Cc1ccccc1N(CC(=O)O)S(C)(=O)=O`?
Insulin prom act: 475.0*

How did Cc1cccc(-c2nnc(NC(=O)c3cccs3)s2)c1 do in these assays?
Insulin prom act: 2.4

What do the screens show for `CCC(C)N(C)Cc1cccc(C2(O)CCN(S(=O)(=O)c3ccc(F)c(C)c3)CC2)c1` (stereo not drawn)?
Insulin prom act: 0.0

What do the screens show for `COC(=O)C1CC(c2ccc(Cl)cc2)=NO1` (stereo not drawn)?
Insulin prom act: 0.0

Results for CC(OC(=O)CCc1nc2ccccc2c(=O)[nH]1)C(=O)c1ccc(Br)cc1 (stereo not drawn) ?
Insulin prom act: 0.0

What do the screens show for `COn1c(=O)c(-c2cccs2)[n+]([O-])c2ccccc21`?
Insulin prom act: 87.2*

Results for O=C(COC(=O)c1cn(-c2ccccc2)nc1-c1cccnc1)NC1CC1 ?
Insulin prom act: 8.3

How did CCn1c(SCC(=O)O)nc2ccccc21 do in these assays?
Insulin prom act: 0.0

Results for CCN(CC)S(=O)(=O)c1ccc(N2CCOCC2)c(NS(=O)(=O)c2cc(C(C)(C)C)ccc2C)c1 ?
Insulin prom act: 2.7

How did CCOC(=O)Cc1csc(NS(=O)(=O)c2ccc(SC)cc2)n1 do in these assays?
Insulin prom act: 114.3

How did O=c1c2oc3ccccc3c2[nH]c(=S)n1-c1ccc(F)cc1 do in these assays?
Insulin prom act: 0.0

Results for Cc1ccc2cc(CN(CC3CCCO3)C(=S)Nc3ccccc3)c(=O)[nH]c2c1C (stereo not drawn) ?
Insulin prom act: 0.0

Results for Cc1cc2cc(CCNC(=O)C(=O)c3c[nH]c4ccccc34)c(=O)[nH]c2cc1C ?
Insulin prom act: 0.0

Results for CCCCc1ccc(N2C(=O)[C@@H]3C(CC(N)=O)NC4(C(=O)Nc5ccc(F)cc54)[C@@H]3C2=O)cc1 (stereo partly drawn) ?
Insulin prom act: 9.4

Results for c1ccc(CC2CCN(C3=Nc4cccc5cccc3c45)CC2)cc1 ?
Insulin prom act: 82.9*

What do the screens show for `O=C(NCCCN1CCOCC1)c1ccc(CSCc2cccc(Cl)c2)o1`?
Insulin prom act: -6.7

How did CC(=O)OC(C(=O)Nc1ccccc1C)C(OC(C)=O)C(OC(C)=O)C(OC(C)=O)C(=O)Nc1ccccc1C (stereo not drawn) do in these assays?
Insulin prom act: 206.3

Results for COc1cc(NC(=O)c2ncn[nH]2)cc(OC)c1OC ?
Insulin prom act: -5.6

Results for COCCSc1nnc(NC(=O)c2cc(C(=O)OC)cc([N+](=O)[O-])c2)s1 ?
Insulin prom act: 7.1

Results for O=C(Nc1ccc(OCC(F)(F)C(F)F)cc1)c1ccncc1 ?
Insulin prom act: -5.9

Results for CCCCNC(=O)COC(=O)c1ccc(NC(C)=O)cc1 ?
Insulin prom act: 5.6

What do the screens show for `COc1cc(CCC(=O)Nc2cc(Cl)ccc2N2CCN(C)CC2)cc(OC)c1OC`?
Insulin prom act: 5.7

How did O=C(CCc1ccc(S(=O)(=O)NCCc2ccccc2)cc1)N1CCN(Cc2ccc3c(c2)OCO3)CC1 do in these assays?
Insulin prom act: -5.7

What do the screens show for `NC(=O)CSCc1nc2ccccc2s1`?
Insulin prom act: 8.6

How did C=CCN=C1SC(CC)C(=O)N1S(=O)(=O)c1ccc(C)cc1 (stereo not drawn) do in these assays?
Insulin prom act: 8.6

How did COc1cc(C(=O)N[C@H](C(=O)NC(C)C23CC4CC(CC(C4)C2)C3)C(C)C)cc(OC)c1OC (stereo partly drawn) do in these assays?
Insulin prom act: -2.9

What do the screens show for `COc1ccc(S(=O)(=O)N2CCN(C3Cc4ccccc4C3)CC2)cc1`?
Insulin prom act: 0.0

What do the screens show for `CCCC(=O)Nc1ccc(C(=O)Nc2nnc(COCC)s2)cc1`?
Insulin prom act: 408.3*

Results for CC(C)(C)OC(=O)NNC(=O)C12CC3CC(CC(C3)C1)C2 ?
Insulin prom act: -9.1

What do the screens show for `CSc1ccc(CNc2ccc(C)c(C)c2)cc1`?
Insulin prom act: 0.0

Results for COc1ccc(OC)c(Nc2nc(-c3cccs3)cs2)c1 ?
Insulin prom act: 64.4

Results for O=C(COc1cc(Cl)ccc1Cl)Nc1nnc(CC(=O)N2CCOCC2)s1 ?
Insulin prom act: 4.2

What do the screens show for `CCOC(=O)CC1C(=O)NCCN1Cc1ccc(OC)c(OC)c1` (stereo not drawn)?
Insulin prom act: 154.5
